From ChEMBL document CHEMBL4622976, “Development of pH/Glutathione-Responsive Theranostic Agents Activated by Glutathione S-Transferase π for Human Colon Cancer” (J Med Chem, 2020)
Activity calls are given as the source filed them. The calls are words filed in the database; no cut-off is given here.

Experiments:
[1] = tested on: HT-29; assay: Induction of autophagy in human HT-29 cells assessed as increase in LC3-II protein level incubated for 72 hrs by Western blot analysis; assay type: functional, cell-based
Outline: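 HT29 cells (1.5×10^5/mL) exposed to compound or vehicle for 72 h, then lysed. Lysates (0.05 mg/lane) run on 12% SDS-PAGE, transferred to nitrocellulose, blocked with 5% non-fat milk and probed for LC3, p62, beclin-1 and β-actin. Bands quantified relative to β-actin, with LC3-II/LC3-I ratio also calculated; means ± SD from three independent assays.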

[2] = Antiproliferative activity against rat 9L-2 cells by MTT assay; assay type: functional, cell-based
Outline: (§1)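 MTT assay. Cells were grown in DMEM/RPMI 1640 with 10% FBS, penicillin and streptomycin at 37 °C under 5% CO2. After a PBS wash, cells got 0.5 mg/mL MTT for 3 h at 37 °C. Formazan was dissolved in DMSO and absorbance read at 570 nm. Inhibition was expressed as a percentage and IC50 calculated. Means ± SD come from three separate experiments.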

[3] = Toxicity in ICR mouse assessed as induction of animal survival rate at 240 mg/kg, ip measured after 14 days; assay type: organism-based; conditions: in vivo
Outline: (§2)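 Female ICR mice, randomised, n = 10 per group. Single intraperitoneal dose of 240.0, 300.0, 375.0, 468.8 or 585.9 mg/kg, or vehicle. Deaths recorded at 1 h, 4 h, days 1–4 and days 5–14. Body weight, drinking, eating and activity observed over 14 days. Survival percentage taken on day 14; LD50 derived from the dose–mortality data.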

[4] = tested on: HT-29; assay: Induction of apoptosis in human HT-29 cells assessed as increase in cleaved PARP protein level incubated for 72 hrs by Western blot analysis; assay type: functional, cell-based
Outline: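 HT29 cells (1.5×10^5/mL) were treated for 72 h and lysed. Lysate (0.05 mg/lane) was run on 12% SDS-PAGE and transferred to nitrocellulose. After blocking in 5% non-fat milk, blots were probed for Bax, Bcl-2, cleaved caspase-3, cleaved PARP, LC3, p62 and beclin-1. Levels were normalised to β-actin, and means ± SD taken from three independent assays.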

[5] = tested on: HT-29; assay: Induction of apoptosis in human HT-29 cells at 1 uM incubated for 72 hrs by FITC-AnnexinV/PI staining based flow cytometry relative to control; assay type: functional
Outline: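 HT29 cells were cultured 12 h, then exposed to compound (0.4, 1.0, 2.5 µM) or vehicle for 72 h. Harvested cells were stained with Annexin V and PI, and apoptotic cell percentages measured by flow cytometry. Means ± SD come from three separate experiments.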

[6] = Toxicity in ICR mouse assessed as induction of abnormality in drinking behavior at 240 mg/kg, ip for 14 days; assay type: organism-based; conditions: in vivo, 336 h
Outline: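 Female ICR mice (n = 10 per group) given a single intraperitoneal dose at 240.0, 300.0, 375.0, 468.8 or 585.9 mg/kg, or vehicle. Deaths recorded at 1 h, 4 h and daily through day 14. Body weight, drinking, eating and activity observed for abnormality; LD50 derived from mortality.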

[7] = Toxicity in ICR mouse assessed as induction of animal survival rate at 300 mg/kg, ip measured after 14 days; assay type: organism-based; conditions: in vivo; outline: as §2
[8] = Toxicity in ICR mouse assessed as induction of animal survival rate at 468.8 mg/kg, ip measured after 14 days; assay type: organism-based; conditions: in vivo; outline: as §2
[9] = tested on: HT-29; assay: Antitumor activity against human HT-29 cells xenografted in nude BALB/c mouse assessed as tumor weight level at 40 mg/kg, ip dosed every day for 21 days (reference value: 1.49 +/- 0.27 g); assay type: functional
[10] = Drug metabolism assessed as GSTpi (unknown origin) mediated compound fluorescence activation at 1 uM in presence of 100 uM cysteine by HPLC analysis; assay type: ADME; conditions: human
Outline: (§3)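 Selectivity test: compound (1 µM) with catalytic GSTπ and each analyte in water with 1% (v/v) DMSO at pH 4.0, 37 °C for 0.5 h. Analytes were cations at 1 mM; amino acids, vitamin C, Na2S and GSH at 100 µM. Readout was fluorescence emission spectra (excitation 440 nm, recorded 450–650 nm).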

[11] = Drug uptake in lysosome of human HT-29 cells at 1 uM incubated for 60 mins by Lyso-tracker based confocal fluorescence microscopy; assay type: ADME, subcellular; conditions: ht-29, 1 h
Outline: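 HT29 and CCD841 cells were seeded at 2×10^5 in glass-bottom dishes. They were co-incubated in DMEM with compound (1 µM) and LysoTracker Red DND-99 (1 µM). Confocal imaging used a 40× water objective. Compound channel: 405 nm laser, 480–530 nm filter. LysoTracker channel: 561 nm laser, 580–630 nm filter.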

[12] = Toxicity in BALB/c mouse xenografted with human hT-29 cells assessed as effect on body mass at 20 to 40 mg/kg, ip dosed every day for 21 days; assay type: organism-based; conditions: in vivo, 504 h
Outline: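 Female BALB/c nude mice, 5-6 weeks old, inoculated subcutaneously with 1×10^6 HT29 cells. At tumor volume 100 mm³, animals randomized to compound or saline, given intraperitoneally every day for 21 days. Body weight recorded every three days; animals euthanized at 20% weight loss. Tumor volume = ½(L×W²) from caliper measurements; tumors excised and weighed at the end.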

[13] = tested on: HT-29; assay: Antitumor activity against human HT-29 cells xenografted in nude BALB/c mouse assessed as reduction in tumor weight at 40 mg/kg, ip dosed every day for 21 days relative to control; assay type: functional; design: scale not given: the % may be the effect or the level left
[14] = Toxicity in ICR mouse assessed as induction of animal death at 240 to 585.9 mg/kg, ip measured after 4 hrs; assay type: organism-based; conditions: in vivo; outline: as §2
[15] = Drug metabolism assessed as GSTpi (unknown origin) mediated compound fluorescence activation at 1 uM in presence of 1 mM Fe2+ by HPLC analysis; assay type: ADME; conditions: human; outline: as §3
[16] = tested on: HT-29; assay: Antiproliferative activity against human HT-29 cells by MTT assay; assay type: functional, cell-based; outline: as §1
[17] = Drug metabolism assessed as GSTalpha (unknown origin) mediated 1-(3,4,5-trimethoxyphenyl)-9H-pyrido[3,4-b]indol-3-amine formation at 40 uM in presence of 0.8 mM GSH by HPLC analysis; assay type: ADME; conditions: human
Outline: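 HPLC measurement of amine release after incubating compound (40 µM) with GSH (0.8 mM) and GSTπ or GSTα at 0.03 µg/ml.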

[18] = Toxicity in ICR mouse assessed as induction of animal death at 240 to 300 mg/kg, ip measured after 4 days; assay type: organism-based; conditions: in vivo, 96 h; outline: as §2
[19] = Drug metabolism assessed as GSTpi (unknown origin) mediated compound fluorescence activation at 1 uM in presence of 1 mM Ca2+ by HPLC analysis; assay type: ADME; conditions: human; outline: as §3
[20] = Drug metabolism assessed as GSTpi (unknown origin) mediated compound fluorescence activation at 1 uM in presence of 1 mM Al3+ by HPLC analysis; assay type: ADME; conditions: human; outline: as §3
[21] = tested on: HT-29; assay: Antitumor activity against human HT-29 cells xenografted in nude BALB/c mouse assessed as reduction in tumor volume at 40 mg/kg, ip dosed every day for 21 days; assay type: functional, organism-based
[22] = Drug metabolism assessed as GSTpi (unknown origin) mediated compound fluorescence activation at 1 uM in presence of 100 uM lysine by HPLC analysis; assay type: ADME; conditions: human; outline: as §3
[23] = Drug metabolism assessed as GSTpi (unknown origin) mediated compound fluorescence activation at 1 uM in presence of 1 mM Zn2+ by HPLC analysis; assay type: ADME; conditions: human; outline: as §3

COc1cc(-c2nc(NC(=O)OCC3=CCCCC3=O)cc3c2[nH]c2ccccc23)cc(OC)c1OC
Activity [1]: Dose-dependent effect | IC50 [2]: 4.32 µM | survival at 336 h [3]: 100% | Activity [4]: Dose-dependent effect | Activity [5]: 36.8% | Activity [6]: Non-Toxic | survival at 336 h [7]: 100% | survival at 336 h [8]: 40% | Activity [9]: 0.48 g | Drug metabolism [10]: Metabolite_Notdetected | Drug uptake [11]: Active | Activity [12]: Non-Toxic | Activity [13]: 67.7% | Activity [14]: Non-Toxic | Drug metabolism [15]: Metabolite_Notdetected | IC50 [16]: 920 nM | Drug metabolism [17]: Metabolite_Notdetected | Activity [18]: Non-Toxic | Drug metabolism [19]: Metabolite_Notdetected | Drug metabolism [20]: Metabolite_Notdetected | Activity [21]: Active | Drug metabolism [22]: Metabolite_Notdetected | Drug metabolism [23]: Metabolite_Notdetected
